Active and inactive are the calls of the source. No cut-off for these calls is given here.
Key:
[1] = (§1) Cytotoxicity against rat PC-12 cells assessed as cell viability at 40 uM measured after 24 hrs by Alamar blue assay relative to control; format: cell-based; conditions: PC-12 cells, read-out: Activity
Procedure, shortened: (§2)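 PC-12 neuronal cells incubated 24 h with compound at 40 µM. Viability read with Alamar Blue and expressed as percent of untreated cells.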

[2] = target: T1, Amyloid-beta precursor protein (Homo sapiens, UniProt P05067); experiment: Inhibition of amyloid beta (1 to 42 ) (unknown origin) self aggregation at 40 uM after 24 hrs by thioflavin-T fluorescence method
Procedure, shortened: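 Aβ42 (10 µM) incubated with compound (40 µM) for 24 h at 37 °C. Fibril formation quantified by Thioflavin T and given as percent of Aβ42 left to fibrillate alone. n = 3, Dunnett test.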

[3] = target: T1, Amyloid-beta precursor protein; experiment: Inhibition of amyloid beta (1 to 42 ) (unknown origin) self aggregation at 40 uM measured after 24 hrs in presence of copper ion by thioflavin-T fluorescence method
Procedure, shortened: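 Aβ42 (10 µM) incubated with Cu2+ (10 µM) and compound for 24 h at 37 °C with shaking at 180 rpm. Percent fibril formation determined by Thioflavin T. Compared against Aβ42 alone and Aβ42 + Cu2+ by Dunnett test. n = 3.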

[4] = Metal chelating activity assessed as Fe3+-compound complex formation by measuring hyperchromic shift at 50 uM incubated for 30 mins by UV-visible spectrophotometry
[5] = Metal chelating activity assessed as Cu2+-compound complex formation by measuring hyperchromic shift at 50 uM incubated for 30 mins by UV-visible spectrophotometry
[6] = Metal chelating activity assessed as Zn2+-compound complex formation by measuring hyperchromic shift at 50 uM incubated for 30 mins by UV-visible spectrophotometry
PC-12 [7] = experiment: Anti-inflammatory activity in rat PC-12 cells assessed as decrease in LPS-stimulated ROS accumulation at 40 uM measured after 24 hrs by DCFH-DA staining based FACS […] assay; format: functional, cell-based
Procedure, shortened: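 PC-12 cells inflamed with LPS (10 µg/mL), then treated with compound at 40 µM for 24 h. ROS measured by DCFDA flow cytometry. Cells gated on FSC/SSC, singlets selected (FSC area vs height), and dead cells excluded by propidium iodide. The percentage of DCFDA ROS-high live cells was taken from the FL1 vs FSC dot plot quadrant. n = 3.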

[8] = target: T1, Amyloid-beta precursor protein; experiment: Inhibition of amyloid beta (1 to 42 ) (unknown origin) self aggregation measured after 24 hrs by thioflavin-T fluorescence method
[9] = Metal chelating activity assessed as Cu2+-compound complex formation at compound:Cu2+ concentration ratio of 1:1 to 1:6 incubated for 30 mins by UV-visible spectrophotometry
Procedure, shortened: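 Compound titrated with Cu2+ at compound:Cu ratios 1:1 to 1:6 in HEPES buffer at room temperature. UV–vis spectra recorded over about 240–320 nm. Absorbance plotted against ratio and fitted linearly.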

[10] = Metal chelating activity assessed as Fe3+-compound complex formation at compound:Fe3+ concentration ratio of 1:1 to 1:5 incubated for 30 mins by UV-visible spectrophotometry
Procedure, shortened: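 Compound combined with Fe3+ at compound:Fe ratios 1:1, 1:3 and 1:5 in HEPES buffer at room temperature. UV–vis spectra recorded over about 250–350 nm.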

[11] = Metal chelating activity assessed as Zn2+-compound complex formation at incremental dose of compound incubated for 30 mins by UV-visible spectrophotometry
PC-12 [12] = experiment: as §1; format: cell-based; conditions: pc-12, 24 h, 40 µM; procedure, shortened: as §2

T1 sequence (P05067 whole entry): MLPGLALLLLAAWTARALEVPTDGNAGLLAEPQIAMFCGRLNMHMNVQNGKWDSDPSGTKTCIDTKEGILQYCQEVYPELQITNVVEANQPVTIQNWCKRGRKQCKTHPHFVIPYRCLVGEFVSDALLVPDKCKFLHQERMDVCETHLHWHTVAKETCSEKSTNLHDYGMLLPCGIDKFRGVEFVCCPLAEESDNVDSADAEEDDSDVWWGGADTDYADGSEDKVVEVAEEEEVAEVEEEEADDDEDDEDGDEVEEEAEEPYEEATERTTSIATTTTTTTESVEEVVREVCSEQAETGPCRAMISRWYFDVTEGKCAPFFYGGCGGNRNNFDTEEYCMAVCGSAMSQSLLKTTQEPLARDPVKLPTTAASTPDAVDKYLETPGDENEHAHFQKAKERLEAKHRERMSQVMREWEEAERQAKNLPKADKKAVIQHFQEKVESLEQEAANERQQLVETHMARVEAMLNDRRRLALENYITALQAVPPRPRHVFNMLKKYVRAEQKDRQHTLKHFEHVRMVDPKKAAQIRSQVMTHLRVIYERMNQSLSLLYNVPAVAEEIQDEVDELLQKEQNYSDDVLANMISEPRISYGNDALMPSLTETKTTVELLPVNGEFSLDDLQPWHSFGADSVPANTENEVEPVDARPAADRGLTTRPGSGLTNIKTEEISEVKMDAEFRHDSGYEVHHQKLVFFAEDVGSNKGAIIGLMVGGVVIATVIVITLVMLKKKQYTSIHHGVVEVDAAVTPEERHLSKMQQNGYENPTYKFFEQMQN

With `Cc1ccc(NC(=O)c2cn(-c3ccc(C(O)(C(F)(F)F)C(F)(F)F)cc3)nn2)cc1C` the viability at 24 h, 40 µM [1] was over 60% and the inhibition [2] was “Active”.
With `Cc1ccc(-n2cc(CNc3ccc(C(O)(C(F)(F)F)C(F)(F)F)cc3)nn2)cc1C` the viability at 24 h, 40 µM [1] was over 60% and the inhibition [2] was “inactive”.
With `Cc1ccc(-n2cc(C(=O)Nc3ccc(C(O)(C(F)(F)F)C(F)(F)F)cc3)nn2)cc1C` the viability at 24 h, 40 µM [1] was over 60%, the inhibition [2] was “Active” and the inhibition [3] was under 50%. For the same compound, the Activity [4] was “Active”, the Activity [5] was “Active” and the Activity [6] was “Active”. For the same compound, the Activity (PC-12 [7]) was “Active”, the IC50 [8] was 4.6 µM and the Activity [9] was “Active”. For the same compound, the Activity [10] was “Active” and the Activity [11] was “Active”.
In the case of `OC(c1ccc(NCc2cn(-c3ccccc3)nn2)cc1)(C(F)(F)F)C(F)(F)F`, the Activity (PC-12 [12]) is reported as “Toxic”.
With `O=C(Nc1ccccc1)c1cn(-c2ccc(C(O)(C(F)(F)F)C(F)(F)F)cc2)nn1` the viability at 24 h, 40 µM [1] was over 60% and the inhibition [2] was “inactive”.
For `O=C(Nc1ccc(C(O)(C(F)(F)F)C(F)(F)F)cc1)c1cn(-c2ccccc2)nn1`, the Activity (PC-12 [12]) was “Toxic”.
In the case of `COc1ccc(-n2cc(CNc3ccc(C(O)(C(F)(F)F)C(F)(F)F)cc3)nn2)cc1OC`, the viability at 24 h, 40 µM [1] is reported as over 60%, the inhibition [2] is reported as “Active” and the inhibition [3] is reported as under 50%.
